Reference: publication PMC12265513 (bioRxiv, 2025)
Peptide text beside a SMILES is read from it. * marks the point of attachment. FITC = O=C1OC2(c3ccc(O)cc3Oc3cc(O)ccc32)c2ccc(NC(=S)*)cc21; Ahx = NCCCCCC(=O)O

Tests used:
[1] = system: HPAECs; test: Anti-collagen III immunofluorescence in HPAECs; assay type: cell-based, human; conditions: 24 hr, n=3
Outline: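 HPAECs grown on glass chamber slides were exposed to test compound for 24 hr. They were then fixed in 4% formalin in PBS and blocked with 10% goat albumin in PBS for 1 hr at room temperature. Primary antibody (1:100) was applied overnight at 4°C. Collagen III deposition and NEDD9-positive cells were scored by immunofluorescence.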

[2] = system: NEDD9; test: NEDD9 immunoblot in HPAECs; assay type: cell-based, human; conditions: 50-200 μM for 30-120 min, basal conditions, vs vehicle, n=3
Outline: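 Confluent HPAECs in EBM-2 medium received test compound from a 10 mM DMSO stock, with DMSO as vehicle, for 30, 60 or 120 min. Lysates were immunoblotted with anti-NEDD9 (1:1000) overnight at 4°C, then peroxidase secondary and ECL detection.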

[3] = system: NEDD9-SMAD3 complex; test: NEDD9-SMAD3 complex formation; assay type: cell-based, human; conditions: H2O2 (500 μM) for 20 min, n=3
Outline: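 HPAECs were treated with 500 μM H2O2 for 20 min with or without test compound. The complex was measured two ways. One was anti-NEDD9 immunoprecipitation followed by anti-SMAD3 immunoblot. The other was proximity ligation with mouse anti-NEDD9 and rabbit anti-SMAD3, normalised to total NEDD9 expression. n=3.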

[4] = system: NEDD9-SH3 (1-64); test: Intact protein mass spectrometry, covalent modification of the SH3 domain; assay type: binding; conditions: intact MS and 2-D NMR
Outline: (§1)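 Dual screen: NEDD9-SH3 (1-64) and BRAF-RBD, each at 1 μM, were mixed in one reaction with 100 μM covalent fragment. Controls were 100 μM iodoacetamide or 1% DMSO. Buffer was 50 mM HEPES pH 7.4, 100 mM NaCl, 4 h at 21°C. Reactions were quenched to 0.2% formic acid and read by RapidFire QTOF MS. Hits formed a single adduct on NEDD9-SH3 at least two-fold greater than on BRAF-RBD.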

[5] = system: BRAF-RBD; test: Intact MS counter screen; assay type: binding; conditions: deconvoluted MS
Outline: as §1

[6] = target: GST-fused construct of the NEDD9-SH3 domain (Homo sapiens, UniProt Q14511); test: Fluorescence polarization, direct binding of FITC-labeled pep01 probe

For `C=CC(=O)Nc1cc(C(F)(F)F)cc(C(F)(F)F)c1` [Fragment 1, N-[3,5-Bis(trifluoromethyl)phenyl] acrylamide], the “fibrosis in cellulo by anti-collagen III immunofluorescence” value [1] was “decreased fibrosis”, the “NEDD9 protein quantity by immunoblot” value [2] was “decreased NEDD9 protein quantity” and the NEDD9-SMAD3 complex formation [3] was “restored NEDD9-SMAD3 complex formation”.

For `C[C@@H]1CCN(C(=O)CCl)[C@@H](C(N)=O)C1` [Fragment 2, (2R,4R)-1-(2-chloroacetyl)-4-methylpiperridine-2-carboxamide], the “adduct formation to NEDD9-SH3” value [4] was “dose- and time-dependent increase in adduct formation” and the BRAF-RBD modification [5] was “did not show BRAF-RBD modification”.

`C[C@H](NC(=O)[C@H](CCC(=O)O)NC(=O)[C@H](CC(=O)O)NC(=O)CCCCCNC(=S)Nc1ccc2c(c1)C(=O)OC21c2ccc(O)cc2Oc2cc(O)ccc21)C(=O)N1CCC[C@H]1C(=O)N1CCC[C@H]1C(=O)N[C@@H](CCCCN)C(=O)N1CCC[C@H]1C(=O)N[C@@H](CO)C(=O)N[C@@H](CCCNC(=N)N)C(=O)N1CCC[C@H]1C(=O)NCC(=O)N[C@@H](Cc1ccc(O)cc1)C(=O)N1CCC[C@H]1C(=O)N[C@@H](CO)C(N)=O` [FITCylated pep01] ({FITC-Ahx}-DEAPPKPSRPGYPS-NH2) showed a Kd [6] of 4 µM.
